Assay [1] in a line: reducers of endogenous Her2 protein level, primary screen, SKBR3 breast tumor cells, AlphaScreen, ATP viability (AID 461;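 active = Her2 level under about 52% in both replicate screens, with viability over 70% of control, limit read from the data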;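 as to Her2 level: lower value means less Her2 protein in the cells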;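 as to viability: percent of carrier control wells set as 100% viability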). The following applies: 18-24 h, measured here: SKBR3 viability, ATP luminescence, at 10 µM.
Assay [2] deals with Receptor tyrosine-protein kinase erbB-2 (Homo sapiens) (UniProt P04626). The assay is described as above. The following applies: 18-24 h, at 10 µM, stronger effect = lower value.
Assay [3] can be described thus: SK-BR-3 cell growth inhibitors, pilot screen, 24 h, human (AID 572;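 active = viability at or below 10% of carrier control in both of two separate runs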;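 also: compound exposure lasted between 18 and 24 h rather than exactly 24 h; 100% = carrier-treated control wells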). The following applies: SK-BR-3 viability, CellTiter-Glo luminescence, at 10 µM, stronger effect = lower value.
The nature of assay [4]: HUVEC growth inhibition – cell-based, human, primary screen (AID 575;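 active = viability at or below 30% in both replicate assays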;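 also: 100% = median of untreated cell wells with 0.1% DMSO on each plate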). The following applies: HUVEC proliferation, CellTiter-Glo luminescence, 72 h; at 10 µM; stronger effect = lower value. The method in brief: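 Material: primary human umbilical vein endothelial cells / Schedule: 72 h exposure, 37 °C, 5% CO2, 30 min RT equilibration / Signal: ATP-based CellTiter-Glo luminescent read / Read-out basis: percent of median DMSO-control luminescence / Control set: 32 DMSO-only cell-control wells (high), 32 MePR drug-control wells (low) per plate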
(ATP-based viability assays read luminescence as a measure of living cells.)

Assay [5] in a line: growth inhibitors of H69AR lung tumor, primary screen, human, duplicate replicates (AID 580).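 Also: 100% = mean luminescence of untreated wells and 0% = no signal.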 To be noted: H69AR lung tumor cells viability, ATP luminescence, 72 h; at 10 µM; stronger effect = lower value.
A short description of assay [6]: reversal of MRP1-mediated doxorubicin resistance, pilot screen, H69AR cells, doxorubicin co-treatment (AID 601;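 active = viability loss from added drug above about 55%, and viability with drug at most 40%, in both replicates, limit read from the data, passing the limit was not always enough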). To be noted: CellTiter-Glo, 72 h, at 10 µM; for differential viability (reversal): stronger effect = higher value.
Assay [7] in a line: 384-well plate pilot, post-Golgi transport modulator project, inhibition of yeast transport mutant growth (AID 636; in the data active = inhibition above about 31%). To be noted: absorbance 615 nm, about 18 h, stronger effect = higher value.
Assay [8] is described as follows: growth suppression of yeast trafficking mutant, preliminary HTS, modulators of trafficking downstream of Golgi apparatus project, 1536-format plate, OD 615 nm (AID 637; in the data active = inhibition above about 30%). To be noted: yeast transport mutant growth, absorbance 615 nm, 18 h; stronger effect = higher value.
Setting [9] is: H69AR cells + 2 uM doxorubicin, measured here: viability with 2 uM doxorubicin, stronger effect = lower value.
Where [10] appears, read: H69AR cells, compound alone cytotoxicity.

The structures appear in SMILES notation. Active and inactive are the calls of the source.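 The calls were made as follows, unless noted: active = viability at or under a set limit in both replicates, limit being median viability minus 3 SD (cut at about 48% in these data, passing the limit was not always enough); inconclusive = at or under the limit in just one replicate; inactive = at or above the limit in both replicates.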

As usually defined, the viability is a read-out of living cells in per cent, often relative to untreated cells. The inhibition is the drop in the measured response relative to a control, in per cent.

Receptor tyrosine-protein kinase erbB-2 (Homo sapiens), sequence (P04626 whole entry, looked up): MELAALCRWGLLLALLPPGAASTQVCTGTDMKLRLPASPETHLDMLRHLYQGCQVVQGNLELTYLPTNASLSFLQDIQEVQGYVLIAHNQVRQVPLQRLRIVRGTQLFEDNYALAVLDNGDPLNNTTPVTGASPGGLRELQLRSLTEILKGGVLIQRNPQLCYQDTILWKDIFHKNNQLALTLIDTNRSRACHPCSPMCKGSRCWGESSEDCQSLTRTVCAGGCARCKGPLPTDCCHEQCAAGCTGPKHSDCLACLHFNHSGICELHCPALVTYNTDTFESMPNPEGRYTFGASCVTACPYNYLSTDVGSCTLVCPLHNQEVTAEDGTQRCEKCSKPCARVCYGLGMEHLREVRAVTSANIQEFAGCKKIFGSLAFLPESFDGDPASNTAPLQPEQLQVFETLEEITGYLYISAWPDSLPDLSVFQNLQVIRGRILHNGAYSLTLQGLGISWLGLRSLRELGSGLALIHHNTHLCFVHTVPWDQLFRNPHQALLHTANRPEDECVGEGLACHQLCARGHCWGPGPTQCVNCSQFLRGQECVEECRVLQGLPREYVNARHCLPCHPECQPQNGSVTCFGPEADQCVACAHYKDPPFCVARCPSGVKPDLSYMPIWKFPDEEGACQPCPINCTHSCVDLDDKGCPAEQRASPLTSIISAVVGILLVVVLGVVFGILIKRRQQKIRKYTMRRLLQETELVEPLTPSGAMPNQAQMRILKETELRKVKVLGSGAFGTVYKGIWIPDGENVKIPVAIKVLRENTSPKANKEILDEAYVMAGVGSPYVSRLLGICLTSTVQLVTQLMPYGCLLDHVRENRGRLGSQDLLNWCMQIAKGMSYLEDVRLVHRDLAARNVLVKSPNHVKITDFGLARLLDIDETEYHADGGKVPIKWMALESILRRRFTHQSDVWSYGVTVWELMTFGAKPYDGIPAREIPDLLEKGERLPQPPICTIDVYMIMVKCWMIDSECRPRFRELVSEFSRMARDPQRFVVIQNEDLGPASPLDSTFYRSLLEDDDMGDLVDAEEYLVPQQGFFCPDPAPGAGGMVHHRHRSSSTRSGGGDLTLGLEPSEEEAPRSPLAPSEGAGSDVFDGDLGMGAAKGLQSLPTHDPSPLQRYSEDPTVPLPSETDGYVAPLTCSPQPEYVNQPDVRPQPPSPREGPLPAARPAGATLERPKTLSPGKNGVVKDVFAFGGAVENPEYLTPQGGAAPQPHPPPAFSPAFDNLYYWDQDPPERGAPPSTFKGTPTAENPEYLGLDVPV

For the compound `CCOc1ccc(S(=O)(=O)Nc2cccc(Cl)c2)cc1`, the viability in assay [1] is 86%; in assay [3] it was 86% (inactive); in assay [4], 50.7% (inactive); in assay [5], 18.8% (active); in assay [6] (setting [9]), 60.7%; in assay [6] (setting [10]), 18.8%. Further, in assay [2], the Her2 level was 74.5% (inactive). In addition, in assay [6] (H69AR cells + 2 uM doxorubicin), the differential viability (reversal) is -41.9% (inactive). Further, the inhibition in assay [7] is -5.07% (inactive); in assay [8], -3.28% (inactive).
In the case of `Cc1ccc(NC(=O)CSc2nnc(-c3cnccn3)n2Cc2ccco2)cc1C`, the viability is 80.5% in assay [1]; 80.5% (inactive) in assay [3]; 80.6% (inactive) in assay [4]; 104% (inactive) in assay [5]; 97.5% in assay [6] (setting [9]); 104% in assay [6] (setting [10]). The Her2 level in assay [2] is 93% (inactive). Besides, the differential viability (reversal) in assay [6] (H69AR cells + 2 uM doxorubicin) is 6.65% (inactive). In addition, the results for the inhibition in assay [7] and in assay [8] were -1.82% (inactive) and -7.67% (inactive), respectively.
Turning to `CCn1c(SCC(=O)c2ccc(OC)cc2)nnc1C(C)NC(=O)c1ccc(OC)cc1` (stereo not given), the viability was 93% in assay [1]; 93% (inactive) in assay [3]; 85.7% (inactive) in assay [4]; 88.2% (inactive) in assay [5]; 91.9% in assay [6] (setting [9]); 88.2% in assay [6] (setting [10]). Besides, the Her2 level in assay [2] was 106% (inactive). Further, in assay [6] (H69AR cells + 2 uM doxorubicin), the differential viability (reversal) is -3.72% (inactive). In addition, the inhibition is -1.2% (inactive) in assay [7] and -8.41% (inactive) in assay [8].
As to `Cc1nc2ccccn2c1C(=O)NCCCN1CCOCC1`, the viability in assay [1] is 91.5%; in assay [3], 91.5% (inactive); in assay [4] it was 109% (inactive); in assay [5], 102% (inactive); in assay [6] (setting [9]), 96.4%; in assay [6] (setting [10]) it was 102%. Also, the Her2 level in assay [2] is 94.5% (inactive). The differential viability (reversal) in assay [6] (H69AR cells + 2 uM doxorubicin) was 5.8% (inactive). The inhibition in assay [7] was -0.27% (inactive); in assay [8] it was 4.59% (inactive).
`O=C(O)CCN1C(=O)c2ccccc2C1=O`: the viability was 99% in assay [1]; 99% (inactive) in assay [3]; 112% (inactive) in assay [4]; 97.5% (inactive) in assay [5]; 99.4% in assay [6] (setting [9]); 97.5% in assay [6] (setting [10]). In addition, the Her2 level in assay [2] is 91% (inactive). Besides, the differential viability (reversal) in assay [6] (H69AR cells + 2 uM doxorubicin) was -1.81% (inactive). The inhibition is -2.24% (inactive) in assay [7] and 2.79% (inactive) in assay [8].
Regarding `CCCCC(CC)CNC(=O)C1CCCN(S(=O)(=O)c2cnc[nH]2)C1` (stereo not given), the viability in assay [1] is 91.5%; in assay [3], 91.5% (inactive); in assay [4], 105% (inactive); in assay [5] it was 92.2% (inactive); in assay [6] (setting [9]), 94.1%; in assay [6] (setting [10]), 92.2%. For the same compound, the Her2 level in assay [2] is 95.5% (inactive). For the same compound, in assay [6] (H69AR cells + 2 uM doxorubicin), the differential viability (reversal) is -1.91% (inactive). Moreover, the inhibition in assay [7] was -2.67% (inactive); in assay [8], 2.79% (inactive).
As to `Cc1cccc(COc2ccc(/C(O)=C3\C(=O)C(=O)N(CCN(C)C)C3c3ccncc3)cc2)c1` (stereo not given), the viability was 108% in assay [1]; 108% (inactive) in assay [3]; 105% (inactive) in assay [4]; 97.3% (inactive) in assay [5]; 101% in assay [6] (setting [9]); 97.3% in assay [6] (setting [10]). In addition, in assay [2], the Her2 level was 94% (inactive). Further, in assay [6] (H69AR cells + 2 uM doxorubicin), the differential viability (reversal) is -3.29% (inactive). For the same compound, the inhibition is -2.11% (inactive) in assay [7] and 3.28% (inactive) in assay [8].
As for `CCCNC(=O)NC(C(=O)OC)C12CC3CC(CC(C3)C1)C2` (stereo not given), the viability in assay [1] is 101%; in assay [3], 101% (inactive); in assay [4] it was 80.4% (inactive); in assay [5], 102% (inactive); in assay [6] (setting [9]), 91.6%; in assay [6] (setting [10]), 102%. Moreover, the Her2 level in assay [2] is 76.5% (inactive). The differential viability (reversal) in assay [6] (H69AR cells + 2 uM doxorubicin) is 10.1% (inactive). The inhibition in assay [7] is -5% (inactive); in assay [8] it was -1.5% (inactive).
`CCC(=O)c1ccc(OCC(O)CN2CCN(S(=O)(=O)N3CCCCC3)CC2)cc1` (stereo not given): the viability in assay [1] is 91%; in assay [3], 91% (inactive); in assay [4], 105% (inactive); in assay [5] it was 110% (inactive); in assay [6] (setting [9]), 92.2%; in assay [6] (setting [10]), 110%. Further, in assay [2], the Her2 level was 82% (inactive). Also, the differential viability (reversal) in assay [6] (H69AR cells + 2 uM doxorubicin) was 18.1% (inactive). Moreover, the inhibition in assay [7] was -3.33% (inactive); in assay [8], 3.44% (inactive).
Turning to `COC(=O)c1cccc(NC(=O)CSc2nnc(COc3ccc(C#N)cc3)n2-c2ccccc2)c1`, the viability in assay [1] is 92%; in assay [3] it was 92% (inactive); in assay [4], 105% (inactive); in assay [5] it was 87.8% (inactive); in assay [6] (setting [9]), 89.4%; in assay [6] (setting [10]), 87.8%. The Her2 level in assay [2] was 112% (inactive). Also, the differential viability (reversal) in assay [6] (H69AR cells + 2 uM doxorubicin) is -1.66% (inactive). Besides, the inhibition in assay [7] was 3.38% (inactive); in assay [8], -3.02% (inactive).
With `COC(=O)c1ccc(NC(=O)CN2CCN(c3ccc(Cl)cc3)CC2)cc1`, the viability in assay [1] was 96.5%; in assay [3], 96.5% (inactive); in assay [4], 104% (inactive); in assay [5] it was 96.1% (inactive); in assay [6] (setting [9]), 96.6%; in assay [6] (setting [10]), 96.1%. For the same compound, the Her2 level in assay [2] is 100% (inactive). Further, the differential viability (reversal) in assay [6] (H69AR cells + 2 uM doxorubicin) is -0.5% (inactive). The values for the inhibition in assay [7] and in assay [8] were 0.13% (inactive) and 12.9% (inactive), respectively.
On to `COC(=O)CCN1CCC(C(N)=O)CC1`, for which the viability in assay [1] is 100%; in assay [3] it was 100% (inactive); in assay [4], 102% (inactive); in assay [5], 100% (inactive); in assay [6] (setting [9]), 85.1%; in assay [6] (setting [10]) it was 100%. Further, in assay [2], the Her2 level is 113% (inactive). The differential viability (reversal) in assay [6] (H69AR cells + 2 uM doxorubicin) is 15% (inactive). Also, the inhibition in assay [7] was -6.8% (inactive); in assay [8], 2.46% (inactive).
With `Cn1c(=O)c2c(-c3ccccc3)n(CCCN3CCOCC3)cc2n(C)c1=O`, the viability is 77.5% in assay [1]; 77.5% (inactive) in assay [3]; 69.7% (inactive) in assay [4]; 82.2% (inactive) in assay [5]; 71.9% in assay [6] (setting [9]); 82.2% in assay [6] (setting [10]). The Her2 level in assay [2] was 98.5% (inactive). The differential viability (reversal) in assay [6] (H69AR cells + 2 uM doxorubicin) was 10.4% (inactive). Also, the inhibition in assay [7] was 2.21% (inactive); in assay [8], -4.29% (inactive).
With `O=C(NC1CCCCC1)n1c(=O)oc2ccc(Cl)cc21`, the viability in assay [1] is 118%; in assay [3] it was 118% (inactive); in assay [4] it was 94.8% (inactive); in assay [5], 94.2% (inactive); in assay [6] (setting [9]) it was 76.7%; in assay [6] (setting [10]) it was 94.2%. For the same compound, the Her2 level in assay [2] is 92% (inactive). The differential viability (reversal) in assay [6] (H69AR cells + 2 uM doxorubicin) is 17.5% (inactive). Besides, the inhibition in assay [7] was -2.73% (inactive); in assay [8] it was -7.62% (inactive).

(Values after PubChem BioAssay.)
